In ChEMBL document CHEMBL1122835, “Synthesis and pharmacology of the potent angiotensin-converting enzyme inhibitor N-[1(S)-(ethoxycarbonyl)-3-phenylpropyl]-(S)-alanyl-(S)-pyroglutamic acid” (J Med Chem, 1985):

Columns and labels:
Rattus norvegicus [1] = experiment: Effect on systolic blood pressure was determined in renal hypertensive rat, administered orally at a dose 10 mg/kg; assay type: functional, Artery; details: route oral
How it was run: (§1)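 Renal hypertensive rats were prepared by clipping the left renal artery (0.22-mm clip) in 4-week-old male CD rats and held 6 weeks. Overnight-fasted rats were dosed orally with aqueous solution (5 mL/kg), water as control. Tail-cuff systolic pressure and heart rate measured 2 h post-dose. ANOVA with Duncan's test; ED30 by linear regression.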

Canis familiaris [2] = experiment: Effect on pressor response of angiotensin I in anesthetized dog, dose 0.1 mg/kg administered intravenously; assay type: functional, Canis lupus familiaris; details: route intravenous
How it was run: (§2)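 Mongrel dogs, 7.3–15.5 kg, anesthetized with barbital/pentobarbital iv, tracheotomized and vagotomized, n = 4. Cumulative iv doses in saline (0.2 mL/kg) spaced 30 min apart. AI and AII 1 μg/kg iv challenges given after each dose; the second pre-dose set served as control.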

Canis familiaris [3] = experiment: Effect on pressor response of angiotensin I in anesthetized dog, dose 0.3 mg/kg administered intravenously; assay type: functional, Canis lupus familiaris; details: route intravenous; how it was run: as §2
Rattus norvegicus [4] = experiment: Percent change was determined in bradykinin depressor response in anesthetized normotensive rat, administered intravenously at dose 0.030 mg/kg; assay type: functional; details: dose 0.03 mg/kg; route intravenous
How it was run: (§3)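 Male Charles River CD rats (380–500 g), pentobarbital Na 15 mg/kg plus barbital 220 mg/kg ip, tracheotomized, femoral artery/vein cannulated, kept at 37 °C. Control bradykinin 1 μg/kg iv depressor response, separate from angiotensin tests; drug iv in 0.9% saline (1 mL/kg, free base) 10 min later, Bk 5 min after each cumulative dose (0.0033–0.27 mg/kg). Maximum fall in arterial pressure versus control response; N = 8.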

Canis familiaris [5] = experiment: Effect on pressor response of angiotensin II in anesthetized dog, dose 0.1 mg/kg administered intravenously; assay type: functional, Canis lupus familiaris; details: route intravenous; how it was run: as §2
[6] = Half life was determined; assay type: ADME; details: rat
How it was run: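 Rats anesthetized with pentobarbital/barbital received a single iv dose, 0.2 or 0.08 mg/kg. AI 0.3 μg/kg iv given at 5 min, then every 10 min for 210 min. Half-life = time for the AI pressor response to fall to 50% of its peak inhibition.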

Rattus norvegicus [7] = experiment: Effect on systolic blood pressure was determined in renal hypertensive rat, administered orally at a dose 30 mg/kg; assay type: functional, Artery; details: route oral; how it was run: as §1
Rattus norvegicus [8] = species: Rattus norvegicus; experiment: Dose required to reduce systolic blood pressure by 30 mmHg; assay type: functional; details: Artery
How it was run: (§4)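 Male SHR, 13 weeks old, given HCTZ 25 mg/kg po in 0.25% methylcellulose daily for 3 days. Drug given orally in water (5 mL/kg) 1 h after the third dose. Tail-cuff systolic pressure and pulse-count heart rate taken 1.5 h later after 20 min warming at 38 °C. ANOVA with Duncan's test; ED30 by linear regression.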

Rattus norvegicus [9] = experiment: Change in heart rate was determined in renal hypertensive rat, administered orally at a dose 30 mg/kg; assay type: functional; details: route oral; how it was run: as §1
Rattus norvegicus [10] = experiment: Decrease in systolic blood pressure of Spontaneous Hypertensive Rats (SHR) pretreated with hydrochlorothiazide upon oral administration at 10 mm/kg; assay type: functional, Artery; how it was run: as §4
Rattus norvegicus [11] = experiment: Effect on systolic blood pressure was determined in renal hypertensive rat, administered orally at a dose 3 mg/kg; assay type: functional, Artery; details: route oral; how it was run: as §1
Canis familiaris [12] = experiment: Effect on pressor response of angiotensin II in conscious dog at 60-65 min, dose 2 mg/kg administered orally; assay type: functional, Canis lupus familiaris; details: route oral
How it was run: (§5)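 Conscious fasted mongrel dogs of both sexes, 6.8–15.3 kg, with femoral cannulas. Drug given orally in 0.25% methylcellulose with 3% glycerin (2 mL/kg), n = 4 per dose. AI 0.3, AII 0.1 and NE 1 μg/kg iv challenges. The second pre-dose set served as control; response measured at 60–65 min post-dose.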

Rattus norvegicus [13] = experiment: Hypotensive activity was determined in low-sodium treated rat, dose 10 mg/kg administered orally at 2 hr; assay type: functional; details: route oral
How it was run: (§6)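 Male CD rats, 11 weeks old, kept on a sodium-deficient diet for 3 weeks and fasted overnight, were dosed orally with aqueous solutions (5 mL/kg), water as control. Systolic pressure measured by tail cuff at the stated post-dose time. ANOVA with Duncan's test.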

Rattus norvegicus [14] = experiment: Hypotensive activity was determined in low-sodium treated rat, dose 10 mg/kg administered orally at 5 hr; assay type: functional; details: route oral; how it was run: as §6
Rattus norvegicus [15] = experiment: Percent decrease in angiotensin I pressor response was measured in rat, administered intravenously at dose 0.010 mg/kg; assay type: functional; details: dose 0.01 mg/kg; route intravenous
How it was run: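 Anesthetized (pentobarbital Na 15 mg/kg + barbital 220 mg/kg ip), tracheotomized male Charles River CD rats, 380–500 g, femoral cannulas, heated board at 37 °C. Control pressor responses to angiotensin I 0.3 μg/kg then angiotensin II 0.1 μg/kg iv; drug iv in 0.9% saline (free base), AI and AII repeated at 5-min intervals, cumulative 0.01–0.81 mg/kg. Peak arterial pressure rise versus control.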

Rattus norvegicus [16] = species: Rattus norvegicus; experiment: Effective dose was determined to increase the vasoResponse in rat; assay type: functional
How it was run: (§7)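 Anesthetized (pentobarbital/barbital ip) male Charles River CD rats, 380–500 g, kept at 37 °C. Femoral artery blood pressure recorded. Control depressor response to bradykinin 1 μg/kg iv, then cumulative iv drug in 0.9% saline (1 mL/kg), 0.0033–0.27 mg/kg. Bk challenge 5 min after each dose. ED50 = dose giving a 50% change from control, by linear regression; N = 8.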

Rattus norvegicus [17] = experiment: Change in heart rate was determined in renal hypertensive rat, administered orally at a dose 100 mg/kg; assay type: functional; details: route oral; how it was run: as §1
Canis familiaris [18] = experiment: Effect on pressor response of angiotensin II in conscious dog at 60-65 min, dose 0.5 mg/kg administered orally; assay type: functional, Canis lupus familiaris; details: route oral; how it was run: as §5
Rattus norvegicus [19] = experiment: Change in heart rate was determined at a dose 3 mg/kg; assay type: functional; how it was run: as §4
Rattus norvegicus [20] = experiment: Decrease in systolic blood pressure of Spontaneous Hypertensive Rats (SHR) pretreated with hydrochlorothiazide upon oral administration at 30 mm/kg; assay type: functional, Artery; how it was run: as §4
Rattus norvegicus [21] = experiment: Effect on vasopressor response caused by angiotensin I (AI) in anesthetized normotensive rat, administered intravenously at dose 0.27 mg/kg; assay type: functional; details: route intravenous
How it was run: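 Male Charles River CD rats, 380–500 g, anesthetized with pentobarbital Na 15 mg/kg plus barbital 220 mg/kg ip, held at 37 °C. Femoral artery pressure recorded. AI 0.3 μg/kg and AII 0.1 μg/kg given iv as challenges. Cumulative iv drug in saline, 0.01–0.81 mg/kg, each dose followed by AI/AII challenges at 5-min intervals. ED50 = 50% change from control response, by linear regression.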

Rattus norvegicus [22] = experiment: Percent change was determined in bradykinin depressor response in anesthetized normotensive rat, administered intravenously at dose 0.0033 mg/kg; assay type: functional; details: route intravenous; how it was run: as §7
Rattus norvegicus [23] = experiment: Effect on systolic blood pressure was determined in renal hypertensive rat, administered orally at a dose 100 mg/kg; assay type: functional, Artery; details: route oral; how it was run: as §1
Rattus norvegicus [24] = experiment: Percent change was determined in bradykinin depressor response in anesthetized normotensive rat, administered intravenously at dose 0.090 mg/kg; assay type: functional; details: dose 0.09 mg/kg; route intravenous; how it was run: as §3
Canis familiaris [25] = experiment: Effect on pressor response of angiotensin II in anesthetized dog, dose 0.3 mg/kg administered intravenously; assay type: functional, Canis lupus familiaris; details: route intravenous; how it was run: as §2
Rattus norvegicus [26] = experiment: Hypotensive activity was determined in low-sodium treated rat, dose 3 mg/kg administered orally at 5 hr; assay type: functional; details: route oral; how it was run: as §6
Canis familiaris [27] = experiment: Effect on pressor response of angiotensin I in conscious dog at 60-65 min, dose 2 mg/kg administered orally; assay type: functional, Canis lupus familiaris; details: route oral; how it was run: as §5
Rattus norvegicus [28] = experiment: Change in heart rate was determined at a dose 10 mg/kg; assay type: functional; how it was run: as §4

Compound: CCOC(=O)[C@H](CCc1ccccc1)N[C@@H](C)C(=O)N1C(=O)CC[C@H]1C(=O)O
- Activity (Rattus norvegicus [1]): 204 mmHg
- Blood pressure (Canis familiaris [2]): 60 mmHg
- Blood pressure (Canis familiaris [3]): 46 mmHg
- Change (Rattus norvegicus [4]): 69%
- Blood pressure (Canis familiaris [5]): 64 mmHg
- half-life [6]: 2 h
- Activity (Rattus norvegicus [7]): 204 mmHg
- ED30 (Rattus norvegicus [8]): 3.5 mg/kg
- Heart rate (Rattus norvegicus [9]): 481 beats min-1
- Blood pressure (Rattus norvegicus [10]): 189 mmHg
- Activity (Rattus norvegicus [11]): 220 mmHg
- Blood pressure (Canis familiaris [12]): 40 mmHg
- Activity (Rattus norvegicus [13]): 148 mmHg
- Activity (Rattus norvegicus [14]): 143 mmHg
- Decrease (Rattus norvegicus [15]): 6%
- ED50 (Rattus norvegicus [16]): 0.012 mg/kg
- Heart rate (Rattus norvegicus [17]): 454 beats min-1
- Blood pressure (Canis familiaris [18]): 48 mmHg
- Heart rate (Rattus norvegicus [19]): 374 beats min-1
- Blood pressure (Rattus norvegicus [20]): 190 mmHg
- Response (Rattus norvegicus [21]): 18 mmHg
- Change (Rattus norvegicus [22]): 22%
- Activity (Rattus norvegicus [23]): 186 mmHg
- Change (Rattus norvegicus [24]): 69%
- Blood pressure (Canis familiaris [25]): 68 mmHg
- Activity (Rattus norvegicus [26]): 153 mmHg
- Blood pressure (Canis familiaris [27]): 8 mmHg
- Heart rate (Rattus norvegicus [28]): 369 beats min-1
